Compound activity: PubChem BioAssay, several laboratories
UPR CHOP act: apoptotic UPR (CHOP) activation | AID 449763 | CHO-CHOP luciferase reporter, luminescence; percent of tunicamycin response over DMSO baseline | 330,000 tested, 0.34% active | activation, % at 10 µM;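 active = at 10 µM dose, activation of 40% or more, normalized to positive control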;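 note: 100% = tunicamycin at 10 µg/mL and 0% = DMSO alone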
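Assay system: CHO cells with stable CHOP pathway luciferase reporter; Buffer or medium: F12 plus 10% serum; Times: 16-18 h cell attachment, then 6 h compound exposure, 37 °C; Signal: luciferase luminescence; Read-out basis: percent activation relative to tunicamycin control; Control set: tunicamycin high control, DMSO low control.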
CHOP inhibitor: blocks CHOP induction under ER stress. inhibition, % at 10 µM. AID 2732. 220,000 tested, 3.8% active. CHO-K1 CHOP-promoter luciferase, tunicamycin-induced, 15-18 h;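 active = compounds that reduced the stress-induced luciferase reporter signal by more than about 70% of percent inhibition, limit read from the data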;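 note: 0% = tunicamycin plus vehicle and 100% = wells without tunicamycin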
UPR XBP1 act: activators of adaptive arm of unfolded protein response (XBP1); AID 463104; 330,000 tested, 0.33% active; CHO-XBP1 luciferase reporter, IRE1-XBP1 UPR activation, luminescence; percent of tunicamycin response, DMSO as zero; activation, % at 20 µM;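 active = versus positive control, 20 µM dose yields 30% or more activation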;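 note: 100% = tunicamycin at 10 µg/mL and 0% = DMSO only wells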
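Assay system: CHO-XBP1 luciferase reporter cells; Schedule: 6 h treatment, 37 °C; Detection: glow luminescence from Steady-Glo reagent; Benchmarks: high control tunicamycin 10 µg/mL final, low control DMSO vehicle only.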
hiPSC survival: enhancers of human iPSC single-cell survival. hiPSC single-cell survival, ATPlite luminescence; 100% = ROCK inhibitor wells, 0% = DMSO. survival enhancement, % at 20 µM. 360,000 tested, 0.044% active. AID 602274; in the data active = survival enhancement above about 18%;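 note: cells exposed to compounds for 16 hours before the ATP read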
Cardio protect: protects H9c2 cardiomyocytes from peroxide injury | protection from H2O2 cell death, % at 20 µM | H2O2 injury protection, ATPLite, 2 h | 360,000 tested, 0.63% active | AID 588492;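 active = compounds giving at least 50% protection of heart cells from peroxide-induced death in the single-dose screen, raw or plate-pattern-corrected value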;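 note: 0% = DMSO wells with peroxide and 100% = DMSO wells without peroxide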
* marks the source's active call; other numbers are inactive results; . = no result given. This excerpt belongs to a sample that is enriched for hits.

SMILES	UPR CHOP act	CHOP inhibitor	UPR XBP1 act	hiPSC survival	Cardio protect
CN=C1S/C(=C\c2cc(C)n(-c3ccccc3F)c2C)C(=O)N1C	-5	96*	0	0	-21
CCOc1ccc(C(=O)OCC(=O)N2CCCC2)cc1	4	.	-3	0	-4
O=C(CN1CCN(c2ccccc2)CC1)Nc1ccccc1C(F)(F)F	1	95*	-6	9	-7
CCOC(=O)c1c(NC(=O)CSc2c[nH]c3ccccc23)sc2c1CCCC2	3	76*	-2	-1	-23
CCOc1ccccc1NC(=O)c1oc2ccccc2c1NC(=O)C1CCCO1 (stereo not given)	0	-14	3	-1	52*
Cc1ccc(NC(=O)c2sc3ccccc3c2Cl)nc1	-3	94*	-8	-5	-22
O=C(O)COc1ccccc1C=NNC(=O)c1ccccc1NS(=O)(=O)c1cccs1	0	.	-1	0	1
O=C1CC(c2cccc(Cl)c2)c2cc3c(cc2N1)CCC3 (stereo not given)	-2	86*	-2	-3	-21
Cc1nc2ccc(C(C(F)(F)F)(C(F)(F)F)C(F)(F)F)cc2[nH]1	1	73*	-2	0	-22
CCN(CC)c1ccc(N/C(N)=N/c2nc(C(F)(F)F)cc(=O)[nH]2)cc1	-1	73*	4	6	-3
Cc1ccc(-c2nn(-c3ccccc3)c3[nH]c(=O)c(CNCc4ccccc4)cc23)cc1	5	34	2	-1	52*
COc1ccc(-c2nc(-c3ccccc3)nc(N3CCN(C)CC3)c2C#N)cc1	0	67	10	10	4
CCOC(=O)c1cnc(Nc2nc3ccccc3o2)nc1CSc1ncccn1	-1	.	2	.	.
O=[N+]([O-])c1ccc2nc(-[n+]3c(-c4ccccc4)cc(-c4ccccc4)cc3-c3ccccc3)[nH]c2c1	1	-40	-2	0	5
CN1CC(c2ccc(Cl)c(Cl)c2)[C@@]2(COc3ccccc3C2=O)[C@@]12C(=O)Nc1ccccc12 (stereo not given in full)	1	74*	2	-2	-15
COc1ccc(-c2cc(C3CCN(c4ccc(C(C)=O)cc4[N+](=O)[O-])CC3)[nH]n2)cc1	5	86*	3	-3	-19
C[C@@H]1CN([C@H](C)CO)C(=O)CCCn2nncc2CO[C@H]1CN(C)Cc1ccc2c(c1)OCO2	.	.	.	-1	4
Cc1c(C(=O)NCCSCc2ccccc2Cl)cccc1[N+](=O)[O-]	0	17	1	1	-5
C=C1CC(Cn2cc(Br)c(=O)[nH]c2=O)(c2ccc(-c3ccccc3)cc2)OC1=O (stereo not given)	.	.	.	-3	-18
c1ccc(-c2csc(Nc3ccc4c(c3)OCCO4)n2)cc1	3	90*	0	-4	-12
O=C(NC(NNc1ccc([N+](=O)[O-])cc1)(C(F)(F)F)C(F)(F)F)c1ccc(Cl)cc1	-2	79*	1	12	-37
Cc1noc(C)c1C(=O)OC(C)C(=O)c1c[nH]c2ccccc12 (stereo not given)	.	.	.	0	9
O=C1O/C(=C/Br)CCC1c1cccc2ccccc12 (stereo not given)	.	-18	.	.	.
Cc1cc(N)c2ccccc2[n+]1CCCCCCCCCCCCCC[n+]1c(C)cc(N)c2ccccc21	.	-4	.	.	.
NC(=S)NCCCC(N)C(=O)O (stereo not given)	.	-9	.	.	.
SMILES	UPR CHOP act	CHOP inhibitor	UPR XBP1 act	hiPSC survival	Cardio protect
COc1ccc(S(=O)(=O)N2CCC(C(=O)N[C@@H](C)C(=O)NCc3ccco3)CC2)cc1	.	.	.	-2	-1
Cc1ccccc1N=Cc1cc2c(cc1[N+](=O)[O-])OCO2	2	37	0	-2	62*
COC(=O)c1cc([N+](=O)[O-])c(C)c(C)n1	.	.	.	1	3
Cc1ccc(CN=c2c([N+](=O)[O-])nn(-c3cccc(Cl)c3)n2O)cc1	-1	84*	-1	0	5
O=C(Nc1nc(-c2ccccc2)cs1)C1CCCCN1S(=O)(=O)c1ccc(Cl)cc1 (stereo not given)	0	70*	7	-1	-2
CC(=O)Nc1ccc(C(=O)N2CCCC(c3cc(C(=O)NCc4ccccc4)no3)C2)cc1 (stereo not given)	.	.	.	-1	-6
O=C(Nc1ccc(Cl)cc1)N1CCN(c2ccc3nnc(-c4ccc(F)cc4)n3n2)CC1	6	17	5	4	53*
O=c1cc(-c2ccccc2)nc(SCCOc2ccccc2Cl)[nH]1	-2	74*	-5	0	-2
COc1cc(-c2cc(C(=O)Nc3cccc(C(C)=O)c3)c3ccccc3n2)cc(OC)c1OC	8	.	6	0	55*
COC(=O)[C@@]1(Sc2ccc(C)cc2)CC(=O)N[C@@H]1c1ccc(C(F)(F)F)cc1	.	.	.	0	.
CCOC(=O)c1cc2sccc2n1CC(=O)N1CCc2ccccc21	-2	74*	-4	0	0
Cc1ccc2[nH]c(=O)c(CN(CC3CCCO3)S(=O)(=O)c3c(C)ccc4nsnc34)cc2c1 (stereo not given)	0	-3	4	0	34
CCOC(=O)/C=C/C(=O)Nc1cccc([N+](=O)[O-])c1	1	48	-10	0	-19
CC1(C)OC(=O)C(=Cc2ccc(-c3ccc(S(N)(=O)=O)cc3)o2)C(=O)O1	0	100*	1	1	-3
CCOC(=O)C(CCCCOc1cccc(CC)c1)C(=O)OCC	4	71*	-2	0	-8
O=c1[nH]c2cc3c(cc2cc1C(c1nnnn1Cc1ccccc1)N1CCN2CCCC2C1)OCCO3 (stereo not given)	2	0	-4	4	1
O=C(CNC(=O)c1ccco1)NCC(=O)OCc1cccc(Cl)c1	-1	20	-2	4	6
Cc1ccc(-c2c(C)sc(NC(=O)C3C4CCC(O4)C3C(=O)O)c2C(=O)OC(C)C)cc1 (stereo not given)	0	30	-3	1	6
C[n+]1c2n(c3ccccc31)N=C(c1cc(C(C)(C)C)c(O)c(C(C)(C)C)c1)CS2	7	73*	4	0	-26
COC(=O)[C@@]12CCCCN1[C@H](c1ccc(-c3cc(C(C)=O)cs3)cc1)[C@H]1C(=O)N(C)C(=O)[C@H]12	9	.	3	3	56*
Cc1ccc(Oc2cc(NC(=O)CCCn3nc([N+](=O)[O-])cc3C)cc([N+](=O)[O-])c2)cc1	2	73*	0	0	1
CCc1ccc2[nH]c(=O)c(C3C(C#N)=C(N)Oc4c3ccc3cccnc43)cc2c1 (stereo not given)	-2	34	0	4	64*
Cc1ccccc1NCc1ccccc1O	0	33	-1	-2	-27
CCn1cc(C(=O)O)c(=O)c2cc(F)c(N3CCN(C(=S)NC(=O)c4ccccc4Cl)CC3)cc21	0	-5	-2	-1	6
CCOC(=O)C1=C(O)c2ccccc2C(=O)/C1=C\c1ccc(C)cc1	.	-29	.	-4	-15
O=C(Nc1nc2c(F)cc(F)cc2s1)C1CC1	4	.	5	1	-15
CC(=O)Nc1nc2c(ccc3ccccc32)s1	2	.	-3	0	0
Oc1ccc(Cl)cc1C=Nc1ccc2c3c(cccc13)CC2	0	52	0	-1	91*
Cc1cc(C(=O)Nc2c(C)nn(Cc3c(Cl)cccc3Cl)c2C)no1	0	6	0	-3	9
